Laboratory results reported in ChEMBL document CHEMBL3871278, “Isolation of Coralmycins A and B, Potent Anti-Gram Negative Compounds from the Myxobacteria Corallococcus coralloides M23” (J Nat Prod, 2016).
Converted amounts (≈) assume the structure as drawn. Counter-ions that a name gives are not always drawn.

Experiments:
Staphylococcus aureus [1] = assay: Antibacterial activity against Staphylococcus aureus RN4220 after 24 hrs by broth microdilution method; assay type: functional; conditions: RN4220, 24 h
Summary of the method: (§1)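 Broth microdilution with triplicate serial 2-fold dilutions; inoculum 10^5 cells/mL at 0.2 mL/well. Strains were grown to mid-log phase and diluted 1000-fold. Media: Mueller-Hinton broth for most strains, nutrient broth for A. baumannii, Todd-Hewitt for S. pneumoniae. DMSO was at most 0.05% final. After 24 h at 37 °C, MIC = lowest concentration completely inhibiting growth, read by A650.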

Staphylococcus aureus [2] = assay: Antibacterial activity against methicillin-resistant Staphylococcus aureus CCARM 3167 after 24 hrs by broth microdilution method; assay type: functional; conditions: CCARM 3167, 24 h
Summary of the method: (§2)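 Strains grown to mid-log phase in Mueller-Hinton broth, diluted 1000-fold; 10^5 cells/mL in Mueller-Hinton broth exposed to serial 2-fold dilutions of compound from DMSO stocks (final DMSO ≤0.05%; 0.05% DMSO vehicle control; ciprofloxacin comparator). Incubated 24 h at 37 °C; growth read by absorbance at 650 nm. MIC = lowest concentration completely inhibiting growth, in triplicate.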

Staphylococcus aureus [3] = assay: Antibacterial activity against methicillin-resistant Staphylococcus aureus CCARM 3506 after 24 hrs by broth microdilution method; assay type: functional; conditions: CCARM 3506, 24 h; summary of the method: as §2
Staphylococcus aureus [4] = assay: Antibacterial activity against quinolone-resistant Staphylococcus aureus CCARM 3505 after 24 hrs by broth microdilution method; assay type: functional; conditions: CCARM 3505, 24 h; summary of the method: as §2
Staphylococcus aureus [5] = assay: Antibacterial activity against quinolone-resistant Staphylococcus aureus CCARM 3519 after 24 hrs by broth microdilution method; assay type: functional; conditions: CCARM 3519, 24 h; summary of the method: as §2
Streptococcus pneumoniae = assay: Antibacterial activity against Streptococcus pneumoniae KCTC 5412 after 24 hrs by broth microdilution method; assay type: functional; conditions: KCTC 5412, 24 h; summary of the method: as §1
Enterococcus faecalis = assay: Antibacterial activity against Enterococcus faecalis KCTC 5191 after 24 hrs by broth microdilution method; assay type: functional; conditions: KCTC 5191, 24 h; summary of the method: as §1
Escherichia coli [6] = assay: Antibacterial activity against Escherichia coli CCARM 1356 after 24 hrs by broth microdilution method; assay type: functional; conditions: CCARM 1356, 24 h; summary of the method: as §1
Escherichia coli [7] = assay: Antibacterial activity against Escherichia coli KCTC 1682 after 24 hrs by broth microdilution method; assay type: functional; conditions: KCTC 1682, 24 h; summary of the method: as §1
Pseudomonas aeruginosa = assay: Antibacterial activity against Pseudomonas aeruginosa KCTC 2004 after 24 hrs by broth microdilution method; assay type: functional; conditions: KCTC 2004, 24 h; summary of the method: as §1
Acinetobacter baumannii = assay: Antibacterial activity against Acinetobacter baumannii KCTC 2508 after 24 hrs by broth microdilution method; assay type: functional; conditions: KCTC 2508, 24 h; summary of the method: as §1
Klebsiella pneumoniae = assay: Antibacterial activity against Klebsiella pneumoniae KCTC 22057 after 24 hrs by broth microdilution method; assay type: functional; conditions: KCTC 22057, 24 h; summary of the method: as §1
[8] = Cytotoxicity against human HepG2 cells assessed as cell growth inhibition at 50 ug/ml after 48 hrs by SRB assay; assay type: toxicity, cell-based; conditions: hepg2, 48 h
Summary of the method: (§3)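 Single-concentration test at 50 μg/mL for 48 h. HepG2, MRC-9 or MCF10A cells (under passage 20) were grown in RPMI 1640 with 10% newborn calf serum and seeded at 1 × 10^4 cells/well one day before treatment. Growth inhibition was read by sulforhodamine B assay.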

[9] = Cytotoxicity against human MRC9 cells assessed as cell growth inhibition at 50 ug/ml after 48 hrs by SRB assay; assay type: toxicity, cell-based; conditions: mrc9, 48 h; summary of the method: as §3
[10] = Cytotoxicity against human MCF10A cells assessed as cell growth inhibition at 50 ug/ml after 48 hrs by SRB assay; assay type: toxicity, cell-based; conditions: mcf-10a; summary of the method: as §3
[11] = Cytotoxicity against human HepG2 cells assessed as cell growth inhibition after 48 hrs by SRB assay; assay type: toxicity, cell-based
Summary of the method: (§4)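 HepG2, MRC-9 or MCF10A cells (under passage 20) were grown in RPMI 1640 with 10% newborn calf serum and seeded at 1 × 10^4 cells/well one day before treatment. Compounds were applied at various concentrations for 48 h. Viability was measured by sulforhodamine B staining, and GI50 was calculated from the dose-response.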

[12] = Cytotoxicity against human MRC9 cells assessed as cell growth inhibition after 48 hrs by SRB assay; assay type: toxicity, cell-based; summary of the method: as §4
[13] = Cytotoxicity against human MCF10A cells assessed as cell growth inhibition after 48 hrs by SRB assay; assay type: toxicity, cell-based, MCF-10A; summary of the method: as §4

Compound | MIC (Staphylococcus aureus [1]) [µg/mL] | MIC (Staphylococcus aureus [2]) [µg/mL] | MIC (Staphylococcus aureus [3]) [µg/mL] | MIC (Staphylococcus aureus [4]) [µg/mL] | MIC (Staphylococcus aureus [5]) [µg/mL] | MIC (Streptococcus pneumoniae) [µg/mL] | MIC (Enterococcus faecalis) [µg/mL] | MIC (Escherichia coli [6]) [µg/mL] | MIC (Escherichia coli [7]) [µg/mL] | MIC (Pseudomonas aeruginosa) [µg/mL] | MIC (Acinetobacter baumannii) [µg/mL] | MIC (Klebsiella pneumoniae) [µg/mL] | Activity [8] | Activity [9] | Activity [10] | GI50 at 48 h [11] [µg/mL] | GI50 at 48 h [12] [µg/mL] | GI50 at 48 h [13] [µg/mL]
CO[C@@H](C(N)=O)[C@H](NC(=O)c1ccc(NC(=O)c2ccc([N+](=O)[O-])cc2)cc1)C(=O)Nc1ccc(C(=O)Nc2ccc(C(=O)Nc3ccc(C(=O)O)c(O)c3OC(C)C)c(O)c2OC(C)C)cc1 | 0.015 (≈ 0.016 µM) | 0.015 (≈ 0.016 µM) | 0.015 (≈ 0.016 µM) | 0.125 (≈ 0.134 µM) | 0.25 (≈ 0.267 µM) | 0.25 (≈ 0.267 µM) | 0.03 (≈ 0.0321 µM) | 0.125 (≈ 0.134 µM) | 0.125 (≈ 0.134 µM) | 4 (≈ 4.27 µM) | 0.125 (≈ 0.134 µM) | 2 (≈ 2.14 µM) |  |  |  |  |  | 
CO[C@@H](C(N)=O)[C@H](NC(=O)c1ccc(NC(=O)c2ccc([N+](=O)[O-])cc2)cc1)C(=O)Nc1ccc(C(=O)Nc2ccc(C(=O)Nc3ccc(C(=O)O)cc3OC(C)C)c(O)c2OC(C)C)cc1 | 0.063 (≈ 0.0685 µM) | 0.125 (≈ 0.136 µM) | 0.125 (≈ 0.136 µM) | 1 (≈ 1.09 µM) | 2 (≈ 2.17 µM) | 2 (≈ 2.17 µM) | 0.125 (≈ 0.136 µM) | 1 (≈ 1.09 µM) | 0.5 (≈ 0.544 µM) | 8 (≈ 8.7 µM) | 0.25 (≈ 0.272 µM) | 8 (≈ 8.7 µM) | Non-Toxic | Non-Toxic | Non-Toxic |  |  | 
CO[C@H](C(=O)O)[C@H](NC(=O)c1ccc(NC(=O)c2ccc([N+](=O)[O-])cc2)cc1)C(=O)Nc1ccc(C(=O)Nc2ccc(C(=O)Nc3ccc(C(=O)O)cc3OC(C)C)c(O)c2OC(C)C)cc1 | 2 (≈ 2.17 µM) | 1 (≈ 1.09 µM) | 1 (≈ 1.09 µM) |  |  | > 16 | 4 (≈ 4.34 µM) | 16 (≈ 17.4 µM) | 4 (≈ 4.34 µM) | > 16 | 4 (≈ 4.34 µM) | > 16 |  |  |  |  |  | 
O=C(O)c1cn(C2CC2)c2cc(N3CCNCC3)c(F)cc2c1=O [CIPROFLOXACIN] |  | 2 (≈ 6.04 µM) |  | 128 (≈ 386 µM) | 128 (≈ 386 µM) |  | 0.5 (≈ 1.51 µM) | 64 (≈ 193 µM) |  | 0.06 (≈ 0.181 µM) | 0.125 (≈ 0.377 µM) | 0.006 (≈ 0.0181 µM) |  |  |  |  |  | 
COc1cccc2c1C(=O)c1c(O)c3c(c(O)c1C2=O)C[C@@](O)(C(=O)CO)C[C@@H]3O[C@H]1C[C@H](N)[C@H](O)[C@H](C)O1 [DOXORUBICIN HYDROCHLORIDE] |  |  |  |  |  |  |  |  |  |  |  |  |  |  |  | 0.04 to 0.08 | 0.04 to 0.08 | 0.04 to 0.08
